Data set [1] can be described thus: Selectivity index, ratio of IC50 for human […] cells to IC50 for human A549 cells. A digest of the protocol: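 Selectivity index equals the IC50 against WI38 normal cells divided by the IC50 against A549 cells.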
In data set [2] the test system is A549. Nature of the data set: Cytotoxicity against human A549 cells assessed as reduction in cell viability after 48 hrs by MTT assay. It is filed as functional, cell-based. To be noted: A549, 48 h. A digest of the protocol: (§1)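 Cells exposed to compounds from 1 × 10−4 to 1 × 10−6 M for 48 h. Viability read by MTT. IC50 derived from five concentrations, each run in triplicate.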
(In general: Tetrazolium dyes change colour on reduction, which living cells bring about.)

Data set [3] deals with HL-60. Kind of data set: Induction of apoptosis in human HL60 cells assessed as early apoptotic cells at 3 uM after 48 hrs by Annexin V-FITC/propidium iodide staining based flow cytometry (reference value: 0.8%). The class given is functional. In outline: (§2)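 HL60 cells cultured with 3.0 μM for 0, 24 and 48 h. Cells stained with annexin V-FITC and propidium iodide and analyzed by flow cytometry for early and late apoptotic fractions. Mean of three experiments, compared against an untreated negative control.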
(In general: A flow cytometer gives signals particle by particle.)

For data set [4], the system named is HL-60. Kind of data set: Induction of apoptosis in human HL60 cells assessed as increase in cleaved caspase-8 expression at 3 uM after 24 to 48 hrs by Western blot analysis. It is filed as functional, cell-based. A digest of the protocol:
(§3)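 HL60 cells treated with 3.0 μM for 24 and 48 h, then lysed in RIPA buffer. Total protein cleared by centrifugation and quantified by BCA. Procaspase and cleaved caspase-3, -8 and -9 levels assessed by Western blot.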

In data set [5] the test system is AZ-521 cell line. Nature of the data set: Cytotoxicity against human AZ-521 cells assessed as reduction in cell viability after 48 hrs by MTT assay. The class given is functional, cell-based. The note with it: AZ-521, 48 h. In outline: as §1
Data set [6] has as its system HL-60. Nature of the data set: Induction of apoptosis in human HL60 cells assessed as increase in cleaved caspase-3 expression at 3 uM after 24 to 48 hrs by Western blot analysis. It is filed as functional, cell-based. A digest of the protocol:
as §3
(In western blotting, separated proteins are transferred to a membrane and probed.)

The nature of data set [7]: Cytotoxicity against non-stimulated mouse B16F10 cells assessed as cell viability at 100 uM relative to control. The class given is cell-based, B16-F10. To be noted: read-out: Activity. In outline: (§4)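 B16 melanoma cells tested for viability at 10 or 100 μM. Absorbance read at 570 nm (test) minus 630 nm (reference). Expressed as % of DMSO control (DMSO 2 μL·mL−1). Mean ± SD, n = 3.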

Data set [8] relates to SK-BR-3. Nature of the data set: Cytotoxicity against human SKBR3 cells assessed as reduction in cell viability after 48 hrs by MTT assay. The class given is functional, cell-based. To be noted: SK-BR-3, 48 h. In outline:
as §1

In data set [9] the test system is HL-60. Nature of the data set: Induction of apoptosis in human HL60 cells assessed as late apoptotic cells at 3 uM after 24 hrs by Annexin V-FITC/propidium iodide staining based flow cytometry (reference value: 3%). The class given is functional. A digest of the protocol:
as §2

Data set [10] deals with B16-F10. Kind of data set: Inhibition of alpha-MSH-stimulated melanogenesis in mouse B16F10 cells assessed as melanin content at 10 uM measured after 48 hrs relative to control. Set-up: scale not given: the % may be the effect or the level left. It is filed as functional. In outline: (§5)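 B16F10 cells treated with test sample plus 0.10 μM α-MSH for 48 h. Melanin solubilized in 2 N NaOH–10% DMSO and read at 405 nm. Expressed as % of DMSO-treated cells (DMSO 2 μL·mL−1). Mean ± SD, n = 3.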

In data set [11] the test system is HL-60. Nature of the data set: Induction of apoptosis in human HL60 cells assessed as early apoptotic cells at 3 uM after 24 hrs by Annexin V-FITC/propidium iodide staining based flow cytometry (reference value: 2.4%). It is filed as functional. In outline: as §2
Data set [12] has as its system B16-F10. Kind of data set: Inhibition of alpha-MSH-stimulated melanogenesis in mouse B16F10 cells assessed as melanin content at 100 uM measured after 48 hrs relative to control. It is filed as functional. Set-up: scale not given: the % may be the effect or the level left. A digest of the protocol:
as §5

Data set [13] has as its system B16-F10. Kind of data set: Selectivity index, ratio of compound effect for cytotoxicity against non-stimulated mouse B16F10 cells assessed as cell viability at 100 uM to compound effect for inhibition of alpha-MSH-stimulated melanogenesis in mouse B16F10 cells assessed as melanin content at 100 uM.
For data set [14], the system named is HL-60. Kind of data set: Cytotoxicity against human HL60 cells assessed as reduction in cell viability after 48 hrs by MTT assay. The note with it: HL-60, 48 h. The class given is functional, cell-based. In outline: as §1
Data set [15] concerns HL-60. Nature of the data set: Induction of apoptosis in human HL60 cells assessed as cell shrinkage at 0.3 to 3 uM after 24 hrs by Hoechst 33342 staining based fluorescence microscopic analysis. The class given is functional. The note with it: 1 to 3 uM, in the assay text read “1 to 3 uM” for “0.3 to 3 uM”. In outline: (§6)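 HL60 cells treated for 24 h, fixed in 4% paraformaldehyde, and nuclei stained with Hoechst 33342. Cell shrinkage, nuclear fragmentation and chromatin condensation scored by fluorescence microscopy.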

Data set [16] relates to HL-60. Nature of the data set: Induction of apoptosis in human HL60 cells assessed as late apoptotic cells at 3 uM after 48 hrs by Annexin V-FITC/propidium iodide staining based flow cytometry (reference value: 1.9%). It is filed as functional. In outline:
as §2

In data set [17] the test system is HL-60. Nature of the data set: Induction of apoptosis in human HL60 cells assessed as chromatin condensation at 1 to 3 uM after 24 hrs by Hoechst 33342 staining based fluorescence microscopic analysis. It is filed as functional, cell-based. In outline:
as §6

The subject of data set [18] is HL-60. Kind of data set: Induction of apoptosis in human HL60 cells assessed as increase in cleaved caspase-9 expression at 3 uM after 24 to 48 hrs by Western blot analysis. It is filed as functional, cell-based. In outline: as §3
Data set [19] concerns B16-F10. Nature of the data set: Selectivity index, ratio of compound effect for cytotoxicity against non-stimulated mouse B16F10 cells assessed as cell viability at 10 uM to compound effect for inhibition of alpha-MSH-stimulated melanogenesis in mouse B16F10 cells assessed as melanin content at 10 uM.
Data set [20] concerns HL-60. Kind of data set: Induction of apoptosis in human HL60 cells assessed as fragmentation of nuclei at 1 to 3 uM after 24 hrs by Hoechst 33342 staining based fluorescence microscopic analysis. The class given is functional, cell-based. A digest of the protocol: as §6
Data set [21] in a line: Cytotoxicity against non-stimulated mouse B16F10 cells assessed as cell viability at 10 uM relative to control. The class given is cell-based, B16-F10. To be noted: read-out: Activity. In outline:
as §4

The subject of data set [22] is WI-38. Kind of data set: Cytotoxicity against human WI38 cells assessed as reduction in cell viability after 48 hrs by MTT assay. The class given is cell-based. To be noted: WI-38, 48 h. In outline:
as §1

These results are taken from ChEMBL document CHEMBL4382264, “Melanogenesis-Inhibitory and Cytotoxic Activities of Triterpene Glycoside Constituents from the Bark of Albizia procera” (J Nat Prod, 2018).

pIC50: −log10 of the molar value. Active and inactive are the calls of the source. No cut-off for these calls is given here.

As a reminder, the pIC50 is the negative decadic logarithm of the IC50, by convention in mol/L.

Consider `C=C[C@@](C)(O)CC/C=C(\C)C(=O)O[C@H]1[C@H](O)[C@@H](O)[C@H](O[C@](C)(C=C)CCCC(C)C(=O)O[C@H]2C[C@]3(C(=O)O[C@@H]4O[C@H](CO)[C@@H](O)[C@H](O)[C@H]4O[C@@H]4O[C@@H](C)[C@H](O[C@@H]5O[C@@H](CO)[C@H](O)[C@H]5O)[C@@H](O[C@@H]5O[C@H](CO)[C@@H](O)[C@H](O)[C@H]5O)[C@H]4O)[C@H](O)C[C@]4(C)C(=CC[C@@H]5[C@@]6(C)CC[C@H](O[C@@H]7O[C@H](CO[C@@H]8OC[C@H](O)[C@H](O)[C@H]8O[C@@H]8OC[C@@H](O)[C@H](O)[C@H]8O)[C@@H](O)[C@H](O)[C@H]7O[C@@H]7O[C@H](CO)[C@@H](O)[C@H](O)[C@H]7O)C(C)(C)[C@@H]6CC[C@]54C)[C@@H]3CC2(C)C)O[C@@H]1C` (some centres not stated), for which the “Ratio IC50” value in data set [1] is 16.9. For the same compound, the pIC50 is 6.52 in [2]; 6.30 in data set [5]; 5.89 in data set [8]; 6.52 in data set [14]; 5.29 in data set [22]. Besides, the Activity was 38.2% in data set [3]; 22.7% in data set [9]; 80.9% in [10]; 19% in [11]; 50.7% in [12]; 42.2% in data set [16]. In addition, the outcome in data set [4], in data set [6], in data set [15], in data set [17], in data set [18] and in data set [20] was Active. Moreover, the viability at 100 µM in [7] came to 100%. Besides, the results for the Ratio in data set [13] and in data set [19] were 0.51 and 0.78, respectively. In addition, in data set [21], the viability at 10 µM is 103%.
